Data reported in ChEMBL document CHEMBL3616366, “Design, synthesis and biological activity of new amides derived from 3-methyl-3-phenyl-2,5-dioxo-pyrrolidin-1-yl-acetic acid” (Eur J Med Chem, 2015).
Active and inactive are the calls of the source. The calls are words filed in the database; no cut-off is given here.

How the values were obtained:
Mus musculus [1] = test: Anticonvulsant activity in ip dosed albino CD-1 mouse assessed as protection against subcutaneous pentylenetetrazole-induced seizure measured as time to peak effect; format: functional
In short: (§1)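 Quantitative work at time of peak effect previously estimated in screening; groups of six mice given various i.p. doses until ≥3 points within 10–90% seizure protection (MES or scPTZ) or minimal motor impairment on rotarod (10 rpm, failure to hold ≥1 min).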

Mus musculus [2] = test: Neurotoxicity in albino CD-1 mouse assessed as motor impairment at 30 to 300 mg/kg mg/kg, ip measured after 0.5 hrs by rotarod test; format: toxicity, organism-based; settings: in vivo
In short: (§2)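 Rotarod in male CD-1 mice at 0.5 and 2 h after i.p. 30, 100 or 300 mg/kg (methylcellulose suspension); motor impairment = inability to keep balance on rod turning at 10 rpm for at least 1 min. Minimum neurotoxic dose reported.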

Mus musculus [3] = test: Neurotoxicity in albino CD-1 mouse assessed as motor impairment at 30 to 300 mg/kg mg/kg, ip measured after 2 hrs by rotarod test; format: toxicity, organism-based; settings: in vivo; in short: as §2
Mus musculus [4] = test: Anticonvulsant activity in ip dosed albino CD-1 mouse assessed as protection against maximal electroshock-induced seizure measured as time to peak effect; format: functional; in short: as §1
Mus musculus [5] = test: Anticonvulsant activity in albino CD-1 mouse assessed as protection against subcutaneous pentylenetetrazole-induced seizure at 30 to 300 mg/kg, ip measured after 2.0 hrs; format: functional; settings: for minimal effective dose: CD-1, 2 h, read-out: MED
In short: (§3)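 Male CD-1 mice given compound i.p. (0.5% methylcellulose suspension) at 30, 100, 300 mg/kg, four per group; pentylenetetrazole 85 mg/kg s.c. at 0.5 or 2 h. Absence of clonic convulsions (≥5 s) over 30 min observation counts as protection. Minimum active dose reported.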

Mus musculus [6] = test: Anticonvulsant activity in albino CD-1 mouse assessed as protection against maximal electroshock-induced seizure at 30 to 300 mg/kg, ip measured after 0.5 hrs; format: functional; settings: for minimal effective dose: CD-1, ip, read-out: MED
In short: (§4)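 Male CD-1 mice (16–26 g), compound suspended in 0.5% methylcellulose/water, i.p. at 30, 100, 300 mg/kg; four mice per group, each used once. Electroconvulsion by electrical stimulus 0.2 s at 50 Hz; protection scored at 0.5 and 2 h. Value is minimum dose showing activity.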

Mus musculus [7] = test: Anticonvulsant activity in albino CD-1 mouse assessed as protection against subcutaneous pentylenetetrazole-induced seizure at 30 to 300 mg/kg, ip measured after 0.5 hrs; format: functional; settings: for minimal effective dose: CD-1, 0.5 h, read-out: MED; in short: as §3
Mus musculus [8] = test: Anticonvulsant activity in albino CD-1 mouse assessed as protection against maximal electroshock-induced seizure at 30 to 300 mg/kg, ip measured after 2.0 hrs; format: functional; settings: for minimal effective dose: CD-1, ip, read-out: MED; in short: as §4
Mus musculus [9] = test: Anticonvulsant activity in ip dosed albino CD-1 mouse assessed as protection against maximal electroshock-induced seizure; format: functional; settings: CD-1, ip; in short: as §1
Mus musculus [10] = test: Anticonvulsant activity in ip dosed albino CD-1 mouse assessed as protection against 6 Hz current-induced seizure measured after 2.0 hrs; format: functional; settings: CD-1, ip, read-out: MED
In short: (§5)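 6-Hz psychomotor test: corneal stimulation 32 mA, 0.2 ms monopolar rectangular pulses at 6 Hz for 3 s, mice restrained then released to observation cage. Protected if normal exploratory behaviour resumes within 10 s. Doses 30, 100, 300 mg/kg i.p.; read at 0.5 and 2 h; minimum active dose.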

Mus musculus [11] = test: Anticonvulsant activity in ip dosed albino CD-1 mouse assessed as protection against 6 Hz current-induced seizure measured after 0.5 hrs; format: functional; settings: CD-1, ip, read-out: MED; in short: as §5
[12] = Neurotoxicity in ip dosed albino CD-1 mouse assessed as motor impairment by rotarod test; format: toxicity, organism-based; settings: in vivo; in short: as §1
[13] = Protective index, ratio of TD50 for neurotoxicity in ip dosed albino CD-1 mouse to ED50 for anticonvulsant activity in ip dosed subcutaneous pentylenetetrazole-induced seizure albino CD-1 mouse model; format: toxicity, organism-based; settings: in vivo, read-out: Ratio TD50/ED50
In short: (§6)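 Protective index computed as TD50 (rotarod) divided by ED50 (MES or scPTZ), both from probit analysis on groups of six i.p.-dosed mice.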

Mus musculus [14] = test: Anticonvulsant activity in ip dosed albino CD-1 mouse assessed as protection against subcutaneous pentylenetetrazole-induced seizure; format: functional; in short: as §1
Rattus norvegicus = species on record: Rattus norvegicus; test: Displacement of [3H]BTX from voltage-sensitive sodium channel site2 in rat cerebral cortex at 100 uM measured after 60.0 mins by scintillation counting; format: tissue-based
[15] = Protective index, ratio of TD50 for neurotoxicity in ip dosed albino CD-1 mouse to ED50 for anticonvulsant activity in ip dosed maximal electoshock-induced seizure albino CD-1 mouse model; format: toxicity, organism-based; settings: in vivo, read-out: Ratio TD50/ED50; in short: as §6

Compound: CCCC(CCC)C(=O)O [VALPROIC ACID]
- Time (Mus musculus [1]): 0.5 h
- MTC (Mus musculus [2]): Non-toxic
- MTC (Mus musculus [3]): Non-toxic
- Time (Mus musculus [4]): 0.5 h
- MED (Mus musculus [5]): inactive
- minimal effective dose (Mus musculus [6]): 300 mg/kg
- minimal effective dose (Mus musculus [7]): 300 mg/kg
- MED (Mus musculus [8]): inactive

Compound: CCC1(C)CC(=O)NC1=O (stereo unspecified) [ETHOSUXIMIDE]
- Time (Mus musculus [1]): 0.25 h
- MTC (Mus musculus [2]): Non-toxic
- MTC (Mus musculus [3]): Non-toxic
- Time (Mus musculus [4]): 0.25 h
- minimal effective dose (Mus musculus [5]): 300 mg/kg
- MED (Mus musculus [6]): inactive
- minimal effective dose (Mus musculus [7]): 100 mg/kg
- MED (Mus musculus [8]): inactive
- ED50 (Mus musculus [9]): > 500 mg/kg

Compound: CC1(c2ccccc2)CC(=O)N(CC(=O)N2CCN(c3cccc(C(F)(F)F)c3)CC2)C1=O (stereo unspecified)
- minimal effective dose (Mus musculus [10]): 300 mg/kg
- MTC (Mus musculus [2]): Non-toxic
- MTC (Mus musculus [3]): Non-toxic
- MED (Mus musculus [5]): inactive
- minimal effective dose (Mus musculus [6]): 300 mg/kg
- MED (Mus musculus [7]): inactive
- minimal effective dose (Mus musculus [8]): 300 mg/kg
- minimal effective dose (Mus musculus [11]): 300 mg/kg

Compound: CC1(c2ccccc2)CC(=O)N(CC(=O)N2CCN(Cc3ccccc3)CC2)C1=O (stereo unspecified)
- Time (Mus musculus [1]): 0.5 h
- MTC (Mus musculus [2]): 300 mg/kg
- MTC (Mus musculus [3]): 300 mg/kg
- Time (Mus musculus [4]): 0.5 h
- minimal effective dose (Mus musculus [5]): 300 mg/kg
- TD50 [12]: 205 mg/kg
- MED (Mus musculus [6]): inactive
- minimal effective dose (Mus musculus [7]): 100 mg/kg
- MED (Mus musculus [8]): inactive
- selectivity ratio [13]: 2.12
- ED50 (Mus musculus [14]): 96.5 mg/kg

Compound: Cc1ccccc1N1CCN(C(=O)CN2C(=O)CC(C)(c3ccccc3)C2=O)CC1 (stereo unspecified)
- MTC (Mus musculus [2]): Non-toxic
- MTC (Mus musculus [3]): Non-toxic
- MED (Mus musculus [5]): inactive
- MED (Mus musculus [6]): inactive
- MED (Mus musculus [7]): inactive
- MED (Mus musculus [8]): inactive

Compound: CC1(c2ccccc2)CC(=O)N(CC(=O)N2CCN(c3ccccc3Cl)CC2)C1=O (stereo unspecified)
- Time (Mus musculus [1]): 2 h
- MTC (Mus musculus [2]): Non-toxic
- MTC (Mus musculus [3]): Non-toxic
- Time (Mus musculus [4]): 2 h
- minimal effective dose (Mus musculus [5]): 100 mg/kg
- TD50 [12]: > 500 mg/kg
- MED (Mus musculus [6]): inactive
- MED (Mus musculus [7]): inactive
- MED (Mus musculus [8]): inactive
- selectivity ratio [13]: > 4.16
- ED50 (Mus musculus [14]): 120 mg/kg

Compound: CC1(c2ccccc2)CC(=O)N(CC(=O)N2CCOCC2)C1=O (stereo unspecified)
- minimal effective dose (Mus musculus [10]): 100 mg/kg
- MTC (Mus musculus [2]): Non-toxic
- MTC (Mus musculus [3]): Non-toxic
- minimal effective dose (Mus musculus [5]): 300 mg/kg
- minimal effective dose (Mus musculus [6]): 300 mg/kg
- minimal effective dose (Mus musculus [7]): 300 mg/kg
- minimal effective dose (Mus musculus [8]): 300 mg/kg
- minimal effective dose (Mus musculus [11]): 100 mg/kg

Compound: CC1(c2ccccc2)CC(=O)N(CC(=O)N2CCN(c3ccccc3)CC2)C1=O (stereo unspecified)
- Time (Mus musculus [1]): 0.5 h
- MTC (Mus musculus [2]): Non-toxic
- inhibition (Rattus norvegicus): 34.2%
- MTC (Mus musculus [3]): Non-toxic
- Time (Mus musculus [4]): 0.5 h
- minimal effective dose (Mus musculus [5]): 300 mg/kg
- TD50 [12]: > 500 mg/kg
- minimal effective dose (Mus musculus [6]): 300 mg/kg
- minimal effective dose (Mus musculus [7]): 100 mg/kg
- MED (Mus musculus [8]): inactive
- selectivity ratio [13]: > 12.2
- ED50 (Mus musculus [14]): 40.9 mg/kg

Compound: CC1(c2ccccc2)CC(=O)N(CC(=O)N2CCN(c3ncccn3)CC2)C1=O (stereo unspecified)
- MTC (Mus musculus [2]): Non-toxic
- MTC (Mus musculus [3]): Non-toxic
- minimal effective dose (Mus musculus [5]): 100 mg/kg
- MED (Mus musculus [6]): inactive
- MED (Mus musculus [7]): inactive
- MED (Mus musculus [8]): inactive

Compound: Cc1cccc(N2CCN(C(=O)CN3C(=O)CC(C)(c4ccccc4)C3=O)CC2)c1 (stereo unspecified)
- MTC (Mus musculus [2]): 300 mg/kg
- MTC (Mus musculus [3]): 300 mg/kg
- MED (Mus musculus [5]): inactive
- minimal effective dose (Mus musculus [6]): 100 mg/kg
- MED (Mus musculus [7]): inactive
- minimal effective dose (Mus musculus [8]): 300 mg/kg

Compound: CC1(c2ccccc2)CC(=O)N(CC(=O)N2CCN(c3cccc(Cl)c3Cl)CC2)C1=O (stereo unspecified)
- MTC (Mus musculus [2]): Non-toxic
- MTC (Mus musculus [3]): Non-toxic
- MED (Mus musculus [5]): inactive
- MED (Mus musculus [6]): inactive
- minimal effective dose (Mus musculus [7]): 300 mg/kg
- MED (Mus musculus [8]): inactive

Compound: O=C1NC(=O)C(c2ccccc2)(c2ccccc2)N1 [PHENYTOIN]
- Time (Mus musculus [1]): 1 h
- selectivity ratio [15]: 5.56
- MTC (Mus musculus [2]): 100 mg/kg
- MTC (Mus musculus [3]): 100 mg/kg
- Time (Mus musculus [4]): 1 h
- MED (Mus musculus [5]): inactive
- TD50 [12]: 59.9 mg/kg
- minimal effective dose (Mus musculus [6]): 30 mg/kg
- MED (Mus musculus [7]): inactive
- minimal effective dose (Mus musculus [8]): 30 mg/kg
- ED50 (Mus musculus [14]): > 500 mg/kg
- ED50 (Mus musculus [9]): 6.65 mg/kg

Compound: CC1(c2ccccc2)CC(=O)N(CC(=O)N2CCN(c3ccc(Cl)cc3)CC2)C1=O (stereo unspecified)
- MTC (Mus musculus [2]): Non-toxic
- MTC (Mus musculus [3]): Non-toxic
- minimal effective dose (Mus musculus [5]): 300 mg/kg
- MED (Mus musculus [6]): inactive
- minimal effective dose (Mus musculus [7]): 300 mg/kg
- MED (Mus musculus [8]): inactive

Compound: COc1cccc(N2CCN(C(=O)CN3C(=O)CC(C)(c4ccccc4)C3=O)CC2)c1 (stereo unspecified)
- MTC (Mus musculus [2]): Non-toxic
- MTC (Mus musculus [3]): Non-toxic
- MED (Mus musculus [5]): inactive
- MED (Mus musculus [6]): inactive
- minimal effective dose (Mus musculus [7]): 100 mg/kg
- MED (Mus musculus [8]): inactive

Compound: CC1(c2ccccc2)CC(=O)N(CC(=O)N2CCN(c3cccc(Cl)c3)CC2)C1=O (stereo unspecified)
- Time (Mus musculus [1]): 2 h
- selectivity ratio [15]: > 2.32
- MTC (Mus musculus [2]): Non-toxic
- MTC (Mus musculus [3]): Non-toxic
- Time (Mus musculus [4]): 2 h
- MED (Mus musculus [5]): inactive
- TD50 [12]: > 500 mg/kg
- minimal effective dose (Mus musculus [6]): 300 mg/kg
- MED (Mus musculus [7]): inactive
- minimal effective dose (Mus musculus [8]): 300 mg/kg
- ED50 (Mus musculus [9]): 215 mg/kg
